Reference: ChEMBL document CHEMBL4229382, “Phenylthiazoles with tert-Butyl side chain: Metabolically stable with anti-biofilm activity” (Eur J Med Chem, 2018)
Converted amounts (≈) assume the structure as drawn. The source made the active and inactive calls. The rule behind the calls is not given here.

What was measured:
Caco-2 = experiment: Cytotoxicity against human Caco2 cells at 32 ug/ml after 2 hrs by MTS assay; assay type: cell-based; settings: caco-2, 2 h
Summary of the method: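 Caco-2 cells grown in DMEM with 20% FBS, non-essential amino acids and penicillin-streptomycin, 37 °C, 5% CO2; exposed in triplicate to compounds (16, 32, 64 µg/mL) for 2 h; MTS added, 4 h further incubation, OD490 read; viability as percent of DMSO-treated controls; two independent experiments.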

Staphylococcus aureus [1] = experiment: Antibacterial activity against methicillin-resistant Staphylococcus aureus NRS385 after 18 hrs by broth microdilution assay; assay type: functional; settings: NRS385, 18 h
Summary of the method: (§1)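 Broth microdilution: inoculum from 0.5 McFarland suspension diluted to about 5 × 10^5 CFU/mL. Media were cation-adjusted Mueller-Hinton broth for staphylococci, brain heart infusion for E. faecium, and tryptone soya broth for E. faecalis, S. pneumoniae and L. monocytogenes.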

Streptococcus pneumoniae [2] = experiment: Antibacterial activity against cephalosporin-resistant Streptococcus pneumoniae ATCC 51916 after 18 hrs by broth microdilution assay; assay type: functional; settings: ATCC 51916, 18 h; summary of the method: as §1
[3] = Safety index, ratio of cytotoxicity against human Caco2 cells at 32 ug/ml after 2 hrs by MTS assay to antibacterial activity against methicillin-resistant Staphylococcus aureus; assay type: toxicity, cell-based; settings: Caco-2 cells
Streptococcus pneumoniae [4] = experiment: Bactericidal activity against methicillin-resistant Streptococcus pneumoniae ATCC 700677 incubated fo 18 hrs followed by re-plating on tryptic soy agar plates at 37 degC for 18 hrs by broth microdilution assay; assay type: functional; settings: ATCC 700677, 18 h
Staphylococcus aureus [5] = experiment: Antibacterial activity against methicillin-resistant Staphylococcus aureus NRS384 USA300 after 18 hrs by broth microdilution assay; assay type: functional; settings: NRS384 USA300, 18 h; summary of the method: as §1
Staphylococcus aureus [6] = experiment: Bactericidal activity against methicillin-sensitive Staphylococcus aureus ATCC 6538 incubated fo 18 hrs followed by re-plating on tryptic soy agar plates at 37 degC for 18 hrs by broth microdilution assay; assay type: functional; settings: ATCC 6538, 18 h
Streptococcus pneumoniae [7] = experiment: Antibacterial activity against methicillin-resistant Streptococcus pneumoniae ATCC 700677 after 18 hrs by broth microdilution assay; assay type: functional; settings: ATCC 700677, 18 h; summary of the method: as §1
Staphylococcus aureus [8] = experiment: Inhibition of biofilm formation in methicillin-resistant Staphylococcus aureus NRS384 USA300 at 2 times MIC after 24 hrs by crystal violet staining-based spectrophotometric analysis relative to control; parameters: scale not given: the % may be the effect or the level left
Staphylococcus aureus [9] = experiment: Antibacterial activity against methicillin-sensitive Staphylococcus aureus NRS107 after 18 hrs by broth microdilution assay; assay type: functional; settings: NRS107, 18 h; summary of the method: as §1
Staphylococcus aureus [10] = experiment: Bactericidal activity against vancomycin-resistant Staphylococcus aureus VRS10 incubated fo 18 hrs followed by re-plating on tryptic soy agar plates at 37 degC for 18 hrs by broth microdilution assay; assay type: functional; settings: VRS10, 18 h
Staphylococcus aureus [11] = experiment: Bactericidal activity against methicillin-resistant Staphylococcus aureus NRS384 USA300 incubated fo 18 hrs followed by re-plating on tryptic soy agar plates at 37 degC for 18 hrs by broth microdilution assay; assay type: functional; settings: NRS384 USA300, 18 h
Staphylococcus aureus [12] = experiment: Antibacterial activity against methicillin-sensitive Staphylococcus aureus ATCC 6538 after 18 hrs by broth microdilution assay; assay type: functional; settings: ATCC 6538, 18 h; summary of the method: as §1
Enterococcus faecalis [13] = experiment: Antibacterial activity against vancomycin-resistant Enterococcus faecalis ATCC 51299 after 18 hrs by broth microdilution assay; assay type: functional; settings: ATCC 51299, 18 h; summary of the method: as §1
Staphylococcus aureus [14] = experiment: Antibacterial activity against methicillin-resistant Staphylococcus aureus NRS386 after 18 hrs by broth microdilution assay; assay type: functional; settings: NRS386, 18 h; summary of the method: as §1
Listeria monocytogenes [15] = experiment: Antibacterial activity against Listeria monocytogenes ATCC 19111 after 18 hrs by broth microdilution assay; assay type: functional; settings: ATCC 19111, 18 h
Enterococcus faecium [16] = experiment: Bactericidal activity against vancomycin-resistant Enterococcus faecium ATCC 700221 incubated fo 18 hrs followed by re-plating on tryptic soy agar plates at 37 degC for 18 hrs by broth microdilution assay; settings: ATCC 700221, 18 h
Staphylococcus aureus [17] = experiment: Antibacterial activity against vancomycin-resistant Staphylococcus aureus VRS12 after 18 hrs by broth microdilution assay; assay type: functional; settings: VRS12, 18 h; summary of the method: as §1
Staphylococcus aureus [18] = experiment: Inhibition of biofilm formation in methicillin-resistant Staphylococcus aureus NRS384 USA300 after 24 hrs by crystal violet staining-based spectrophotometric analysis
Listeria monocytogenes [19] = experiment: Bactericidal activity against Listeria monocytogenes ATCC 19111 incubated fo 18 hrs followed by re-plating on tryptic soy agar plates at 37 degC for 18 hrs by broth microdilution assay; assay type: functional; settings: ATCC 19111, 18 h
Staphylococcus aureus [20] = experiment: Bactericidal activity against methicillin-resistant Staphylococcus aureus NRS123 USA400 incubated fo 18 hrs followed by re-plating on tryptic soy agar plates at 37 degC for 18 hrs by broth microdilution assay; assay type: functional; settings: NRS123 USA400, 18 h
Staphylococcus aureus [21] = experiment: Antibacterial activity against methicillin-resistant Staphylococcus aureus NRS123 USA400 assessed as reduction in bacterial burden measured over 24 hrs by time kill assay; assay type: functional
Summary of the method: (§2)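 Samples taken at 0, 2, 4, 6, 8, 12 and 24 h were serially diluted in PBS, plated on TSA and incubated ≥18 h for viable CFU/mL. DMSO was the negative control; two independent experiments.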

Staphylococcus aureus [22] = experiment: Antibacterial activity against vancomycin-resistant Staphylococcus aureus VRS10 after 18 hrs by broth microdilution assay; assay type: functional; settings: VRS10, 18 h; summary of the method: as §1
Enterococcus faecium [23] = experiment: Antibacterial activity against vancomycin-resistant Enterococcus faecium ATCC 700221 after 18 hrs by broth microdilution assay; assay type: functional; settings: ATCC 700221, 18 h; summary of the method: as §1
[24] = system: Staphylococcus epidermidis; experiment: Antibacterial activity against methicillin-resistant Staphylococcus epidermidis NRS101 after 18 hrs by broth microdilution assay; assay type: functional; settings: NRS101, 18 h; summary of the method: as §1
Staphylococcus aureus [25] = experiment: Antibacterial activity against methicillin-resistant Staphylococcus aureus NRS123 USA400 after 18 hrs by broth microdilution assay; assay type: functional; settings: NRS123 USA400, 18 h; summary of the method: as §1
Staphylococcus aureus [26] = experiment: Antibacterial activity against methicillin-resistant Staphylococcus aureus NRS119 after 18 hrs by broth microdilution assay; assay type: functional; settings: NRS119, 18 h; summary of the method: as §1
Listeria monocytogenes [27] = experiment: Selectivity ratio of MBC to MIC for Listeria monocytogenes ATCC 19111; assay type: functional
[28] = system: Staphylococcus epidermidis; experiment: Bactericidal activity against methicillin-resistant Staphylococcus epidermidis NRS101 incubated fo 18 hrs followed by re-plating on tryptic soy agar plates at 37 degC for 18 hrs by broth microdilution assay; assay type: functional; settings: NRS101, 18 h
Staphylococcus aureus [29] = experiment: Antibacterial activity against methicillin-resistant Staphylococcus aureus 2658 RCMB after 18 hrs by broth microdilution assay; assay type: functional; summary of the method: as §1
Staphylococcus aureus [30] = experiment: Bactericidal activity against methicillin-sensitive Staphylococcus aureus NRS107 incubated fo 18 hrs followed by re-plating on tryptic soy agar plates at 37 degC for 18 hrs by broth microdilution assay; assay type: functional; settings: NRS107, 18 h
Staphylococcus aureus [31] = experiment: Bactericidal activity against methicillin-resistant Staphylococcus aureus NRS385 incubated fo 18 hrs followed by re-plating on tryptic soy agar plates at 37 degC for 18 hrs by broth microdilution assay; assay type: functional; settings: NRS385, 18 h
Staphylococcus aureus [32] = experiment: Inhibition of biofilm formation in methicillin-resistant Staphylococcus aureus NRS384 USA300 at 1 time MIC after 24 hrs by crystal violet staining-based spectrophotometric analysis relative to control; parameters: scale not given: the % may be the effect or the level left
Streptococcus pneumoniae [33] = experiment: Bactericidal activity against cephalosporin-resistant Streptococcus pneumoniae ATCC 51916 incubated fo 18 hrs followed by re-plating on tryptic soy agar plates at 37 degC for 18 hrs by broth microdilution assay; assay type: functional; settings: ATCC 51916, 18 h
Staphylococcus aureus [34] = experiment: Bactericidal activity against vancomycin-resistant Staphylococcus aureus VRS12 incubated fo 18 hrs followed by re-plating on tryptic soy agar plates at 37 degC for 18 hrs by broth microdilution assay; assay type: functional; settings: VRS12, 18 h
Staphylococcus aureus [35] = experiment: Bactericidal activity against methicillin-resistant Staphylococcus aureus NRS119 incubated fo 18 hrs followed by re-plating on tryptic soy agar plates at 37 degC for 18 hrs by broth microdilution assay; assay type: functional; settings: NRS119, 18 h
Staphylococcus aureus [36] = experiment: Bactericidal activity against methicillin-resistant Staphylococcus aureus NRS386 incubated fo 18 hrs followed by re-plating on tryptic soy agar plates at 37 degC for 18 hrs by broth microdilution assay; assay type: functional; settings: NRS386, 18 h
Staphylococcus aureus [37] = experiment: Antibacterial activity against methicillin-resistant Staphylococcus aureus NRS123 USA400 assessed as change in MIC after 14 serial passages by broth microdilution assay
Enterococcus faecalis [38] = experiment: Bactericidal activity against vancomycin-resistant Enterococcus faecalis ATCC 51299 incubated fo 18 hrs followed by re-plating on tryptic soy agar plates at 37 degC for 18 hrs by broth microdilution assay; assay type: functional; settings: ATCC 51299, 18 h
Staphylococcus aureus [39] = experiment: Antibacterial activity against methicillin-resistant Staphylococcus aureus NRS123 USA400 assessed as reduction in bacterial growth after 2 to 4 hrs by time kill assay; assay type: functional, organism-based; summary of the method: as §2
[40] = Terminal phase volume of distribution at steady state in Sprague-Dawley rat at 5 uM, iv administered as bolus dose by LC-MS/MS analysis; assay type: ADME, organism-based; settings: in vivo, read-out: Vbeta
Summary of the method: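 Male naïve Sprague–Dawley rats (n = 3) given tail-vein IV bolus of a 5 µM solution; blood taken into EDTA-K2 over 12 h; plasma protein-precipitated with acetonitrile and measured by LC/MS/MS; parameters from two-compartmental analysis.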

## Cc1nc(-c2ccc(C(C)(C)C)cc2)sc1-c1ccnc(NC(=N)c2cccnc2)n1
Caco-2
  Activity: Non-Toxic
Staphylococcus aureus [1]
  MIC: 4 µg/mL (≈ 9.33 µM)
Streptococcus pneumoniae [2]
  MIC: 4 µg/mL (≈ 9.33 µM)
[3]
  selectivity ratio at 2 h, 32 ug/ml: 8 to 30
Streptococcus pneumoniae [4]
  MBC: 8 µg/mL (≈ 18.7 µM)
Staphylococcus aureus [5]
  MIC: 4 µg/mL (≈ 9.33 µM)
Staphylococcus aureus [6]
  MBC: 4 µg/mL (≈ 9.33 µM)
Streptococcus pneumoniae [7]
  MIC: 4 µg/mL (≈ 9.33 µM)
Staphylococcus aureus [8]
  Activity: 65.2%
Staphylococcus aureus [9]
  MIC: 4 µg/mL (≈ 9.33 µM)
Staphylococcus aureus [10]
  MBC: 4 µg/mL (≈ 9.33 µM)
Staphylococcus aureus [11]
  MBC: 4 µg/mL (≈ 9.33 µM)
Staphylococcus aureus [12]
  MIC: 4 µg/mL (≈ 9.33 µM)
Enterococcus faecalis [13]
  MIC: 8 µg/mL (≈ 18.7 µM)
Staphylococcus aureus [14]
  MIC: 4 µg/mL (≈ 9.33 µM)
Listeria monocytogenes [15]
  MIC: 4 µg/mL (≈ 9.33 µM)
Enterococcus faecium [16]
  MBC: 16 µg/mL (≈ 37.3 µM)
Staphylococcus aureus [17]
  MIC: 4 µg/mL (≈ 9.33 µM)
Staphylococcus aureus [18]
  inhibition: Dose-dependent effect
Listeria monocytogenes [19]
  MBC: 64 µg/mL (≈ 149 µM)
Staphylococcus aureus [20]
  MBC: 4 µg/mL (≈ 9.33 µM)
Staphylococcus aureus [21]
  Activity: 2.3 log10CFU/ml
Staphylococcus aureus [22]
  MIC: 4 µg/mL (≈ 9.33 µM)
Enterococcus faecium [23]
  MIC: 8 µg/mL (≈ 18.7 µM)
[24]
  MIC: 64 µg/mL (≈ 149 µM)
Staphylococcus aureus [25]
  MIC: 4 µg/mL (≈ 9.33 µM)
Staphylococcus aureus [26]
  MIC: 4 µg/mL (≈ 9.33 µM)
Listeria monocytogenes [27]
  Ratio: >3
[28]
  MBC: > 64 µg/mL
Staphylococcus aureus [29]
  MIC: 0.78 µg/mL (≈ 1.82 µM)
Staphylococcus aureus [30]
  MBC: 4 µg/mL (≈ 9.33 µM)
Staphylococcus aureus [31]
  MBC: 4 µg/mL (≈ 9.33 µM)
Staphylococcus aureus [32]
  Activity: 45.8%
Streptococcus pneumoniae [33]
  MBC: 8 µg/mL (≈ 18.7 µM)
Staphylococcus aureus [34]
  MBC: 4 µg/mL (≈ 9.33 µM)
Staphylococcus aureus [35]
  MBC: 4 µg/mL (≈ 9.33 µM)
Staphylococcus aureus [36]
  MBC: 4 µg/mL (≈ 9.33 µM)

## Cc1nc(-c2ccc(C(C)(C)C)cc2)sc1-c1ccnc(NCCN)n1
Caco-2
  Activity: Non-Toxic
[3]
  selectivity ratio at 2 h, 32 ug/ml: 8 to 30
Streptococcus pneumoniae [4]
  MBC: 16 µg/mL (≈ 43.5 µM)
Streptococcus pneumoniae [7]
  MIC: 2 µg/mL (≈ 5.44 µM)
Staphylococcus aureus [8]
  Activity: 64%
Staphylococcus aureus [9]
  MIC: 4 µg/mL (≈ 10.9 µM)
Staphylococcus aureus [37]
  Ratio: 1
Staphylococcus aureus [12]
  MIC: 4 µg/mL (≈ 10.9 µM)
Enterococcus faecalis [13]
  MIC: 16 µg/mL (≈ 43.5 µM)
Enterococcus faecium [16]
  MBC: 8 µg/mL (≈ 21.8 µM)
Staphylococcus aureus [18]
  inhibition: Dose-dependent effect
Enterococcus faecalis [38]
  MBC: 16 µg/mL (≈ 43.5 µM)
Staphylococcus aureus [29]
  MIC: 1.17 µg/mL (≈ 3.18 µM)
Staphylococcus aureus [32]
  Activity: 28%
Streptococcus pneumoniae [33]
  MBC: 16 µg/mL (≈ 43.5 µM)
Staphylococcus aureus [39]
  Activity: Active
[40]
  Vd at 5 µM: 16.4 L
